# Measured values from ChEMBL document CHEMBL1671676, “In vitro activity of nemonoxacin, a novel nonfluorinated quinolone, against 2,440 clinical isolates” (2009).
# How the values were obtained:
# Type in all cases: functional
# [1] = test system: Staphylococcus aureus; assay: Antibacterial activity against community-associated methicillin-resistant Staphylococcus aureus assessed as percent cumulative susceptible isolates at minimum inhibitory concentration of […] by CLSI broth microdilution method; parameters: scale not given: the % may be the effect or the level left
# [2] = test system: Escherichia coli; assay: Antibacterial activity against Escherichia coli assessed as percent cumulative susceptible isolates at minimum inhibitory concentration of 0.06 ug/ml by CLSI broth microdilution method; parameters: scale not given: the % may be the effect or the level left
# [3] = test system: Enterococcus faecium; assay: Antibacterial activity against Enterococcus faecium assessed as percent cumulative susceptible isolates at minimum inhibitory concentration of 2 ug/ml by CLSI broth microdilution method; parameters: scale not given: the % may be the effect or the level left
# [4] = test system: Enterobacteriaceae; assay: Antibacterial activity against Enterobacteriaceae by CLSI M7-A7 broth microdilution method
# [5] = test system: Enterobacter cloacae; assay: Antibacterial activity against Enterobacter cloacae assessed as percent cumulative susceptible isolates at minimum inhibitory concentration of 8 ug/ml by CLSI broth microdilution method; parameters: scale not given: the % may be the effect or the level left
# [6] = test system: Staphylococcus aureus; assay: Antibacterial activity against methicillin-susceptible Staphylococcus aureus assessed as percent cumulative susceptible isolates at minimum inhibitory concentration of 8 ug/ml by CLSI broth microdilution method; parameters: scale not given: the % may be the effect or the level left
# [7] = test system: Acinetobacter baumannii; assay: Antibacterial activity against Acinetobacter baumannii assessed as percent cumulative susceptible isolates at minimum inhibitory concentration of […] by CLSI broth microdilution method; parameters: scale not given: the % may be the effect or the level left
# [8] = test system: Staphylococcus aureus; assay: Antibacterial activity against methicillin-susceptible Staphylococcus aureus assessed as percent cumulative susceptible isolates at minimum inhibitory concentration of 0.5 ug/ml by CLSI broth microdilution method; parameters: scale not given: the % may be the effect or the level left
# [9] = test system: Klebsiella pneumoniae; assay: Antibacterial activity against Klebsiella pneumoniae assessed as percent cumulative susceptible isolates at minimum inhibitory concentration of […] by CLSI broth microdilution method; parameters: scale not given: the % may be the effect or the level left
# [10] = test system: Stenotrophomonas maltophilia; assay: Antibacterial activity against Stenotrophomonas maltophilia assessed as percent cumulative susceptible isolates at minimum inhibitory concentration of 2 ug/ml by CLSI broth microdilution method; parameters: scale not given: the % may be the effect or the level left
# [11] = test system: Staphylococcus aureus; assay: Antibacterial activity against methicillin-resistant Staphylococcus aureus assessed as percent cumulative susceptible isolates at minimum inhibitory concentration of […] by CLSI broth microdilution method; parameters: scale not given: the % may be the effect or the level left
# [12] = test system: Pseudomonas aeruginosa; assay: Antibacterial activity against Pseudomonas aeruginosa assessed as percent cumulative susceptible isolates at minimum inhibitory concentration of 32 ug/ml by CLSI broth microdilution method; parameters: scale not given: the % may be the effect or the level left
# [13] = test system: Enterobacter cloacae; assay: Antibacterial activity against Enterobacter cloacae assessed as percent cumulative susceptible isolates at minimum inhibitory concentration of 0.06 ug/ml by CLSI broth microdilution method; parameters: scale not given: the % may be the effect or the level left
# [14] = test system: Staphylococcus epidermidis; assay: Antibacterial activity against methicillin-susceptible Staphylococcus epidermidis assessed as percent cumulative susceptible isolates at minimum inhibitory concentration of 2 ug/ml by CLSI broth microdilution method; parameters: scale not given: the % may be the effect or the level left
# [15] = test system: Staphylococcus epidermidis; assay: Antibacterial activity against methicillin-susceptible Staphylococcus epidermidis assessed as percent cumulative susceptible isolates at minimum inhibitory concentration of 8 ug/ml by CLSI broth microdilution method; parameters: scale not given: the % may be the effect or the level left
# [16] = test system: Escherichia coli; assay: Antibacterial activity against Escherichia coli assessed as percent cumulative susceptible isolates at minimum inhibitory concentration of 1 ug/ml by CLSI broth microdilution method; parameters: scale not given: the % may be the effect or the level left
# [17] = test system: Staphylococcus aureus; assay: Antibacterial activity against hospital-associated methicillin-resistant Staphylococcus aureus assessed as percent cumulative susceptible isolates at minimum inhibitory concentration of 8 ug/ml by CLSI broth microdilution method; parameters: scale not given: the % may be the effect or the level left
# [18] = test system: Staphylococcus epidermidis; assay: Antibacterial activity against methicillin-susceptible Staphylococcus epidermidis assessed as percent cumulative susceptible isolates at minimum inhibitory concentration of 4 ug/ml by CLSI broth microdilution method; parameters: scale not given: the % may be the effect or the level left
# [19] = test system: Escherichia coli; assay: Antibacterial activity against Escherichia coli assessed as percent cumulative susceptible isolates at minimum inhibitory concentration of […] by CLSI broth microdilution method; parameters: scale not given: the % may be the effect or the level left
# [20] = test system: Staphylococcus aureus; assay: Antibacterial activity against methicillin-resistant Staphylococcus aureus assessed as percent cumulative susceptible isolates at minimum inhibitory concentration of 1 ug/ml by CLSI broth microdilution method; parameters: scale not given: the % may be the effect or the level left
# [21] = test system: Acinetobacter baumannii; assay: Antibacterial activity against Acinetobacter baumannii assessed as percent cumulative susceptible isolates at minimum inhibitory concentration of 0.5 ug/ml by CLSI broth microdilution method; parameters: scale not given: the % may be the effect or the level left
# [22] = test system: Stenotrophomonas maltophilia; assay: Antibacterial activity against Stenotrophomonas maltophilia assessed as percent cumulative susceptible isolates at minimum inhibitory concentration of 1 ug/ml by CLSI broth microdilution method; parameters: scale not given: the % may be the effect or the level left
# [23] = test system: Enterobacter cloacae; assay: Antibacterial activity against Enterobacter cloacae assessed as percent cumulative susceptible isolates at minimum inhibitory concentration of 1 ug/ml by CLSI broth microdilution method; parameters: scale not given: the % may be the effect or the level left
# [24] = test system: Staphylococcus epidermidis; assay: Antibacterial activity against methicillin-susceptible Staphylococcus epidermidis assessed as percent cumulative susceptible isolates at minimum inhibitory concentration of 32 ug/ml by CLSI broth microdilution method; parameters: scale not given: the % may be the effect or the level left
# Outline: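 Clinical isolates tested by CLSI broth microdilution using 96-well panels of doubling drug dilutions in cation-adjusted Mueller-Hinton broth with 5% lysed horse blood. MIC was read from these panels. Panel quality control used CLSI ATCC strains, including S. pneumoniae 49619, S. aureus 29213, E. faecalis 29212 and E. coli 25922. Cumulative percentages of isolates were tabulated at each MIC.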
# [25] = test system: Klebsiella pneumoniae; assay: Antibacterial activity against Klebsiella pneumoniae assessed as percent cumulative susceptible isolates at minimum inhibitory concentration of 32 ug/ml by CLSI broth microdilution method; parameters: scale not given: the % may be the effect or the level left
# [26] = test system: Klebsiella oxytoca; assay: Antibacterial activity against Klebsiella oxytoca assessed as percent cumulative susceptible isolates at minimum inhibitory concentration of 0.06 ug/ml by CLSI broth microdilution method; parameters: scale not given: the % may be the effect or the level left
# [27] = test system: Staphylococcus aureus; assay: Antibacterial activity against non-levofloxacin susceptible Staphylococcus aureus assessed as percent cumulative susceptible isolates at minimum inhibitory concentration of 8 ug/ml by CLSI broth microdilution method; parameters: scale not given: the % may be the effect or the level left
# [28] = test system: Staphylococcus epidermidis; assay: Antibacterial activity against methicillin-susceptible Staphylococcus epidermidis assessed as percent cumulative susceptible isolates at minimum inhibitory concentration of […] by CLSI broth microdilution method; parameters: scale not given: the % may be the effect or the level left
# [29] = test system: Stenotrophomonas maltophilia; assay: Antibacterial activity against Stenotrophomonas maltophilia assessed as percent cumulative susceptible isolates at minimum inhibitory concentration of 64 ug/ml by CLSI broth microdilution method; parameters: scale not given: the % may be the effect or the level left
# [30] = test system: Enterococcus faecalis; assay: Antibacterial activity against Enterococcus faecalis assessed as percent cumulative susceptible isolates at minimum inhibitory concentration of 4 ug/ml by CLSI broth microdilution method; parameters: scale not given: the % may be the effect or the level left
# [31] = test system: Staphylococcus aureus; assay: Antibacterial activity against Levofloxacin-susceptible Staphylococcus aureus assessed as percent cumulative susceptible isolates at minimum inhibitory concentration of <=0.008 ug/ml by CLSI broth microdilution method; parameters: scale not given: the % may be the effect or the level left
# [32] = test system: Staphylococcus epidermidis; assay: Antibacterial activity against methicillin-resistant Staphylococcus epidermidis assessed as percent cumulative susceptible isolates at minimum inhibitory concentration of […] by CLSI broth microdilution method; parameters: scale not given: the % may be the effect or the level left
# [33] = test system: Staphylococcus aureus; assay: Antibacterial activity against Levofloxacin-susceptible Staphylococcus aureus assessed as percent cumulative susceptible isolates at minimum inhibitory concentration of 0.03 ug/ml by CLSI broth microdilution method; parameters: scale not given: the % may be the effect or the level left
# [34] = test system: Escherichia coli; assay: Antibacterial activity against Escherichia coli assessed as percent cumulative susceptible isolates at minimum inhibitory concentration of 128 ug/ml by CLSI broth microdilution method; parameters: scale not given: the % may be the effect or the level left
# [35] = test system: Pseudomonas aeruginosa; assay: Antibacterial activity against Pseudomonas aeruginosa by CLSI M7-A7 broth microdilution method
# [36] = test system: Klebsiella pneumoniae; assay: Antibacterial activity against Klebsiella pneumoniae assessed as percent cumulative susceptible isolates at minimum inhibitory concentration of 64 ug/ml by CLSI broth microdilution method; parameters: scale not given: the % may be the effect or the level left
SMILES,Activity [1],Activity [2],Activity [3],MIC90 [4],Activity [5],Activity [6],Activity [7],Activity [8],Activity [9],Activity [10],Activity [11],Activity [12],Activity [13],Activity [14],Activity [16],Activity [17],Activity [18],Activity [19],Activity [20],Activity [21],also measured
C[C@H]1COc2c(N3CCN(C)CC3)c(F)cc3c(=O)c(C(=O)O)cn1c23.C[C@H]1COc2c(N3CCN(C)CC3)c(F)cc3c(=O)c(C(=O)O)cn1c23.O [LEVOFLOXACIN],24%,66.4%,23.7%,≤ 0.06 µg/mL,98.6%,93.6%,80%,88.8%,78.4%,69.2%,8.7%,100%,87.5%,55.8%,75.1%,4%,62.8%,70%,9.4%,86.7%,Activity [15]: 76.7%; Activity [22]: 46.2%; Activity [23]: 91.7%; Activity [24]: 100%; Activity [25]: 100%; Activity [26]: 93.8%
COc1c(N2C[C@@H](C)C[C@H](N)C2)ccc2c(=O)c(C(=O)O)cn(C3CC3)c12 [NEMONOXACIN],60%,22.7%,31.6%,0.5 µg/mL,95.8%,99.2%,73.3%,93.9%,68.3%,42.3%,16.5%,91.2%,8.3%,97.8%,74.8%,68.7%,100%,68.8%,34.6%,86.7%,Activity [27]: 76.2%; Activity [28]: 37.2%; Activity [29]: 100%; Activity [30]: 98.8%; Activity [31]: 5.9%; Activity [32]: 11.1%; Activity [22]: 26.9%; Activity [23]: 91.7%; Activity [33]: 78.3%; Activity [34]: 99.3%; MIC90 [35]: ≥ 8 µg/mL; Activity [25]: 98%; Activity [36]: 98.5%; Activity [26]: 6.3%
